In ChEMBL document CHEMBL1146365, “Synthesis and biological evaluation of new N-(2-hydroxy-4(or 5)-nitro/aminophenyl)benzamides and phenylacetamides as antimicrobial agents” (2007):
In brackets after ≈: the same amount, converted by molar mass.

Columns and labels:
Bacillus subtilis [1] = assay: Antibacterial activity against drug-resistant Bacillus subtilis assessed after 24 hrs by serial dilution method
Klebsiella pneumoniae [2] = assay: Antibacterial activity against Klebsiella pneumoniae isolate assessed after 24 hrs by serial dilution method; type: functional
How it was run: (§1)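 Strains were subcultured twice on MHA at 37 °C overnight. Inoculum was diluted from McFarland 0.5 to 10^5 cfu/ml, giving 10^4 cfu/ml in wells. Solvent, medium and organism-only controls were included. Incubated 37 °C, humid chamber, 24 h, in triplicate. MIC = lowest concentration with no macroscopic growth.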

Klebsiella pneumoniae [3] = assay: Antibacterial activity against Klebsiella pneumoniae RSHM 574 assessed after 24 hrs by serial dilution method
Escherichia coli [4] = assay: Antibacterial activity against Escherichia coli isolate assessed after 24 hrs by serial dilution method; type: functional
How it was run: as §1

Staphylococcus aureus [5] = assay: Antibacterial activity against Staphylococcus aureus ATCC 25923 assessed after 24 hrs by serial dilution method; type: functional
How it was run: as §1

Pseudomonas aeruginosa [6] = assay: Antibacterial activity against Pseudomonas aeruginosa isolate assessed after 24 hrs by serial dilution method; type: functional
How it was run: as §1

Staphylococcus aureus [7] = assay: Antibacterial activity against drug-resistant Staphylococcus aureus assessed after 24 hrs by serial dilution method
Escherichia coli [8] = assay: Antibacterial activity against Escherichia coli ATCC 25922 assessed after 24 hrs by serial dilution method
Bacillus subtilis [9] = assay: Antibacterial activity against Bacillus subtilis ATCC 6633 assessed after 24 hrs by serial dilution method; type: functional
How it was run: as §1

Candida albicans [10] = assay: Antifungal activity against Candida albicans isolate assessed after 48 hrs by serial dilution method; type: functional
How it was run: (§2)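 Broth microdilution per CLSI M27-A in RPMI-1640 with L-glutamine, MOPS-buffered pH 7, with 2-fold compound dilutions. Yeasts were subcultured twice on SDA at 35 °C for 24–48 h. Inoculum was diluted from McFarland 0.5 to 10^4 cfu/ml, giving 10^3 cfu/ml in wells. Incubated 35 °C, humid chamber, 48 h, in triplicate. MIC = lowest concentration with no macroscopic growth.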

Escherichia coli [11] = assay: Antibacterial activity against Escherichia coli ATCC assessed after 24 hrs by serial dilution method
Candida albicans [12] = assay: Antifungal activity against Candida albicans ATCC 10231 assessed after 48 hrs by serial dilution method; type: functional; settings: ATCC 10231, 48 h
How it was run: as §2

Pseudomonas aeruginosa [13] = assay: Antibacterial activity against Pseudomonas aeruginosa ATCC […] assessed after 24 hrs by serial dilution method

Row | Molecule | MIC (Bacillus subtilis [1]) [mg/L] | MIC (Klebsiella pneumoniae [2]) [mg/L] | MIC (Klebsiella pneumoniae [3]) [mg/L] | MIC (Escherichia coli [4]) [mg/L] | MIC (Pseudomonas aeruginosa [6]) [mg/L] | MIC (Staphylococcus aureus [7]) [mg/L] | MIC (Staphylococcus aureus [5]; ATCC 25923, 24 h) [mg/L] | MIC (Candida albicans [10]) [mg/L] | MIC (Escherichia coli [11]) [mg/L] | MIC (Candida albicans [12]) [mg/L] | MIC (Bacillus subtilis [9]; ATCC 6633, 24 h) [mg/L] | MIC (Pseudomonas aeruginosa [13]) [mg/L] | MIC (Staphylococcus aureus [5]) [mg/L] | MIC (Escherichia coli [8]) [mg/L] | MIC (Bacillus subtilis [9]) [mg/L]
1 | GENTAMICIN SULFATE | 2050 | 1020 | > 4100 | 0.97 | 1020 | 1020 | – | – | – | – | – | – | > 4100 | 1020 | 512
2 | Cc1ccc(CC(=O)Nc2cc([N+](=O)[O-])ccc2O)cc1 | 62.5 (≈ 218 µM) | 250 (≈ 873 µM) | 125 (≈ 437 µM) | 250 (≈ 873 µM) | 250 (≈ 873 µM) | 125 (≈ 437 µM) | 250 (≈ 873 µM) | 250 (≈ 873 µM) | 125 (≈ 437 µM) | 250 (≈ 873 µM) | 15.6 (≈ 54.5 µM) | 125 (≈ 437 µM) | – | – | –
3 | O=C(Cc1ccc(F)cc1)Nc1cc([N+](=O)[O-])ccc1O | 31.2 (≈ 108 µM) | 125 (≈ 431 µM) | 125 (≈ 431 µM) | 250 (≈ 861 µM) | 250 (≈ 861 µM) | 31.2 (≈ 108 µM) | 31.2 (≈ 108 µM) | 125 (≈ 431 µM) | 62.5 (≈ 215 µM) | 250 (≈ 861 µM) | 15.6 (≈ 53.7 µM) | 250 (≈ 861 µM) | – | – | –
4 | Cc1ccc(CC(=O)Nc2ccc([N+](=O)[O-])cc2O)cc1 | 250 (≈ 873 µM) | 250 (≈ 873 µM) | 125 (≈ 437 µM) | 250 (≈ 873 µM) | 250 (≈ 873 µM) | 500 (≈ 1750 µM) | 250 (≈ 873 µM) | 250 (≈ 873 µM) | 125 (≈ 437 µM) | 62.5 (≈ 218 µM) | 125 (≈ 437 µM) | 250 (≈ 873 µM) | – | – | –
5 | O=C(Nc1ccc([N+](=O)[O-])cc1O)c1ccccc1 | 31.2 (≈ 121 µM) | 250 (≈ 968 µM) | 125 (≈ 484 µM) | 250 (≈ 968 µM) | 250 (≈ 968 µM) | 125 (≈ 484 µM) | 62.5 (≈ 242 µM) | 125 (≈ 484 µM) | 125 (≈ 484 µM) | 62.5 (≈ 242 µM) | 31.2 (≈ 121 µM) | 125 (≈ 484 µM) | – | – | –
6 | O=C(Cc1ccc(F)cc1)Nc1ccc([N+](=O)[O-])cc1O | 31.2 (≈ 108 µM) | 125 (≈ 431 µM) | 250 (≈ 861 µM) | 250 (≈ 861 µM) | 250 (≈ 861 µM) | 62.5 (≈ 215 µM) | 125 (≈ 431 µM) | 125 (≈ 431 µM) | 125 (≈ 431 µM) | 125 (≈ 431 µM) | 250 (≈ 861 µM) | 125 (≈ 431 µM) | – | – | –

The next lines start with results.

Row | MIC (Bacillus subtilis [1]) [mg/L] | MIC (Klebsiella pneumoniae [2]) [mg/L] | MIC (Klebsiella pneumoniae [3]) [mg/L] | MIC (Escherichia coli [4]) [mg/L] | MIC (Pseudomonas aeruginosa [6]) [mg/L] | MIC (Staphylococcus aureus [7]) [mg/L] | MIC (Staphylococcus aureus [5]; ATCC 25923, 24 h) [mg/L] | MIC (Candida albicans [10]) [mg/L] | MIC (Escherichia coli [11]) [mg/L] | MIC (Candida albicans [12]) [mg/L] | MIC (Bacillus subtilis [9]; ATCC 6633, 24 h) [mg/L] | MIC (Pseudomonas aeruginosa [13]) [mg/L] | Molecule | MIC (Staphylococcus aureus [5]) [mg/L] | MIC (Escherichia coli [8]) [mg/L] | MIC (Bacillus subtilis [9]) [mg/L]
7 | 31.2 (≈ 102 µM) | 250 (≈ 814 µM) | 250 (≈ 814 µM) | 250 (≈ 814 µM) | 250 (≈ 814 µM) | 7.8 (≈ 25.4 µM) | 125 (≈ 407 µM) | 125 (≈ 407 µM) | 125 (≈ 407 µM) | 250 (≈ 814 µM) | 62.5 (≈ 203 µM) | 250 (≈ 814 µM) | Nc1ccc(NC(=O)c2ccc(Br)cc2)c(O)c1 | – | – | –
8 | 62.5 (≈ 254 µM) | 125 (≈ 508 µM) | 62.5 (≈ 254 µM) | 125 (≈ 508 µM) | 125 (≈ 508 µM) | 15.6 (≈ 63.4 µM) | 15.6 (≈ 63.4 µM) | 62.5 (≈ 254 µM) | 125 (≈ 508 µM) | 62.5 (≈ 254 µM) | 62.5 (≈ 254 µM) | 62.5 (≈ 254 µM) | Nc1ccc(O)c(NC(=O)c2ccc(F)cc2)c1 | – | – | –
9 | 15.6 (≈ 49.6 µM) | 250 (≈ 795 µM) | 125 (≈ 398 µM) | 250 (≈ 795 µM) | 250 (≈ 795 µM) | 1.95 (≈ 6.2 µM) | 7.8 (≈ 24.8 µM) | 125 (≈ 398 µM) | 125 (≈ 398 µM) | 250 (≈ 795 µM) | 7.8 (≈ 24.8 µM) | 125 (≈ 398 µM) | CC(C)(C)c1ccc(C(=O)Nc2ccc([N+](=O)[O-])cc2O)cc1 | – | – | –
10 | 125 (≈ 389 µM) | 125 (≈ 389 µM) | 125 (≈ 389 µM) | 125 (≈ 389 µM) | 250 (≈ 778 µM) | 31.2 (≈ 97.3 µM) | 125 (≈ 389 µM) | 250 (≈ 778 µM) | 125 (≈ 389 µM) | 125 (≈ 389 µM) | 125 (≈ 389 µM) | 250 (≈ 778 µM) | Nc1ccc(NC(=O)Cc2ccc(Br)cc2)c(O)c1 | – | – | –
11 | 15.6 (≈ 56.5 µM) | 250 (≈ 905 µM) | 125 (≈ 453 µM) | 250 (≈ 905 µM) | 250 (≈ 905 µM) | 15.6 (≈ 56.5 µM) | 7.8 (≈ 28.2 µM) | 250 (≈ 905 µM) | 125 (≈ 453 µM) | 250 (≈ 905 µM) | 3.9 (≈ 14.1 µM) | 125 (≈ 453 µM) | O=C(Nc1ccc([N+](=O)[O-])cc1O)c1ccc(F)cc1 | – | – | –
12 | 62.5 (≈ 274 µM) | 250 (≈ 1100 µM) | 125 (≈ 548 µM) | 125 (≈ 548 µM) | 250 (≈ 1100 µM) | 15.6 (≈ 68.3 µM) | 125 (≈ 548 µM) | 62.5 (≈ 274 µM) | 125 (≈ 548 µM) | 62.5 (≈ 274 µM) | 62.5 (≈ 274 µM) | 125 (≈ 548 µM) | Nc1ccc(NC(=O)c2ccccc2)c(O)c1 | – | – | –
